# Experimental data published in PMC11897355 (Nature Communications, 2025).
# Numbering of substitutions follows the chain as printed. “Also recorded” adds a separate entry of the source.
# Tests used:
# [1] = biological target: T1, WT GlyT1 (Homo sapiens, UniProt P48067); assay: [3H]glycine kinetic uptake assay, WT GlyT1; assay type: cell-based
# T1 sequence (P48067 1-652 isoform P48067-3): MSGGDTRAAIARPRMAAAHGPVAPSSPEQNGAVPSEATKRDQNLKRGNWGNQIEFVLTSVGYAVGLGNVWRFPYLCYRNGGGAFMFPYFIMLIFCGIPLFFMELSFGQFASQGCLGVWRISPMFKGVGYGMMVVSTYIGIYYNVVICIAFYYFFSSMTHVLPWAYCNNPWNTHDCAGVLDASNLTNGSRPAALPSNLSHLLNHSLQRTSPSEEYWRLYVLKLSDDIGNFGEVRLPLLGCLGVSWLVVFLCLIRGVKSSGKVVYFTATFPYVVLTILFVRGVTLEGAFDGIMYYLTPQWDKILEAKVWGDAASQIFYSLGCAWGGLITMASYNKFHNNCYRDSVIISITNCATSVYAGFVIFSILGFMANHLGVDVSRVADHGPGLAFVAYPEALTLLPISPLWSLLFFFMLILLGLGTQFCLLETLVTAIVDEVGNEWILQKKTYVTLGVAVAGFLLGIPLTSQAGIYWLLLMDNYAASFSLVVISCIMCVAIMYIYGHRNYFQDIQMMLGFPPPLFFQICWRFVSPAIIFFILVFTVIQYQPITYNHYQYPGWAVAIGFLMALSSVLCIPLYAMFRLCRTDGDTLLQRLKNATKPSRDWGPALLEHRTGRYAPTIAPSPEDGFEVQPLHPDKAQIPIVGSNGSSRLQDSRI
# [2] = biological target: T2, G319S GlyT1 mutant (Homo sapiens, UniProt P48067, G373S); assay: [3H]glycine uptake inhibition assay, GlyT1 G319S mutant; assay type: cell-based
# T2 sequence (P48067 1-652 isoform P48067-3 G319S): T1 sequence (P48067 1-652 isoform P48067-3) with G319S
# In short: (§1)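 HEK-293F cells (2.5 × 10^6/mL) infected with baculovirus carrying wild-type or sequence-verified mutant human GlyT1. Cells collected after 15 h and washed in HEPES-Tris pH 7.4 uptake buffer, then preincubated 10 min with graded inhibitor. Uptake ran 1 min at 25 °C with 25 μM [3H]glycine/unlabeled glycine (1:2500). Two cold washes, lysis in 1% Triton X-100, scintillation counting. Uptake normalized to untreated cells. Three independent experiments in triplicate; IC50 fitted to mean data.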
# [3] = biological target: T3, L422T GlyT1 mutant (Homo sapiens, UniProt P48067, L476T); assay: [3H]glycine uptake inhibition assay, GlyT1 L422T mutant; assay type: cell-based
# T3 sequence (P48067 1-652 isoform P48067-3 L422T): T1 sequence (P48067 1-652 isoform P48067-3) with L422T
# In short: as §1
# [4] = biological target: T4, wild-type GlyT1 (Homo sapiens, UniProt P48067); assay: [3H]glycine uptake inhibition assay, wild-type GlyT1 in HEK-293F cells; assay type: cell-based; conditions: IC50, [3H]glycine uptake
# T4 sequence (P48067 1-652 isoform P48067-3): T1 sequence (P48067 1-652 isoform P48067-3)
# In short: as §1
# [5] = system: GlyT1; conditions: rat primary neurons; cited from earlier work
# [6] = biological target: T5, wild-type GlyT2 (Homo sapiens, UniProt Q9Y345); assay: [3H]glycine uptake inhibition assay, wild-type GlyT2; assay type: cell-based
# T5 sequence (Q9Y345 1-797): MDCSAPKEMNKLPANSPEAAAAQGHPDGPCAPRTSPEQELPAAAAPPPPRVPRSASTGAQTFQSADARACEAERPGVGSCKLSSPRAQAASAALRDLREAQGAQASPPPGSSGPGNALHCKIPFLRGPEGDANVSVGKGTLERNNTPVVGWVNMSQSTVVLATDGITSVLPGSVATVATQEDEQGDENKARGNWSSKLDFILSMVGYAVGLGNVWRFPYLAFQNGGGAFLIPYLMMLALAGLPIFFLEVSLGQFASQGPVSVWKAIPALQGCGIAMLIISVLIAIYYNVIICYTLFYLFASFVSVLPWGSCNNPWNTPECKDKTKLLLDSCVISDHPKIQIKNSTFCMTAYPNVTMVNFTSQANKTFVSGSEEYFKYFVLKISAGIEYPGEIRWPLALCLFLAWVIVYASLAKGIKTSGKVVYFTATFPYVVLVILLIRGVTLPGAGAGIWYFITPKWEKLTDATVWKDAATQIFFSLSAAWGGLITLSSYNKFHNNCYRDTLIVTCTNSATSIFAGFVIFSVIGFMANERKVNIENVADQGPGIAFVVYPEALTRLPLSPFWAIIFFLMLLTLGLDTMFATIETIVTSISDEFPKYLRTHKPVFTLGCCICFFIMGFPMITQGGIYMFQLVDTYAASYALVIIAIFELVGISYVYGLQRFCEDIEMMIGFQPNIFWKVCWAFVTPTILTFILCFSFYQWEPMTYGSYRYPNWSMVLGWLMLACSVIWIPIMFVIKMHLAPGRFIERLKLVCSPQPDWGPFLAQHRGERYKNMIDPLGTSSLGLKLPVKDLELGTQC
# [7] = biological target: T5, wild-type GlyT2; conditions: cited from earlier work
# [8] = biological target: T6, S479G GlyT2 mutant (Homo sapiens, UniProt Q9Y345, S479G); assay: [3H]glycine uptake inhibition assay, GlyT2 S479G mutant; assay type: cell-based
# T6 sequence (Q9Y345 1-797 S479G): T5 sequence (Q9Y345 1-797) with S479G
# [9] = system: HEK-293F cells; assay: Cholesterol quantification after MβCD or wsCHOL treatment; assay type: cell-based, human
# [10] = system: WT GlyT1; assay: Cell surface biotinylation and immunoblot; assay type: cell-based, human; conditions: 2.5 mg/mL and 3.5 mg/mL MβCD
compound,measurement,setting,value
NCC(=O)O [glycine],Km,"[1]; WT GlyT1, untreated cells",126 µM
C[C@@H](Oc1ccc(S(C)(=O)=O)cc1C(=O)N1C[C@@H]2C[C@]2(c2cc(C(F)(F)F)on2)C1)C(F)(F)F [iclepertin],inhibition of G319S mutant,[2],not inhibited; also recorded: no visible inhibition effect
same,IC50,[3],5.25 ± 0.33 µM
same,IC50,[4]; wild-type GlyT1,0.162 ± 0.0196 µM
same,IC50,[5],0.0052 ± 0.0012 µM
"CNCC(=O)O [sarcosine, N-methyl glycine]",sensitivity of WT GlyT2 to inhibition,[6],not sensitive
same,IC50,[2],18600 ± 1550 µM
same,reduction of inhibitory potency on G319S compared to WT GlyT1,[2],~ 200 fold
same,inhibition of GlyT1 versus GlyT2,[7],can inhibit GlyT1 but not GlyT2
same,susceptibility of S479G GlyT2 to inhibition,[8],susceptibility similar to that of WT GlyT1
same,IC50,"[4]; wild-type GlyT1, mean ± S.E.M.",96.8 ± 13.7 µM
Methyl-β-cyclodextrin [MβCD],decrease of cholesterol content on the membrane,[9]; 2.5 mg/mL MβCD,10%
same,decrease of cholesterol content on the membrane,[9]; 3.5 mg/mL MβCD,20%
same,reduction of Vmax compared to WT GlyT1,[1]; 2.5 mg/mL MβCD,about 19.6%
same,reduction of Vmax compared to WT GlyT1,[1]; 3.5 mg/mL MβCD,~26.7%
same,effect on Km values,[1]; 2.5 and 3.5 mg/mL MβCD,remained relatively unaffected
same,effect on surface expression of GlyT1,[10],without altering the surface expression
